Common to all, as to type: functional, cell-based
For test [1], the system named is HT-29. As to the kind of experiment: Antiproliferative activity against human HT-29 cells after 3 days by SRB assay. As to conditions: HT-29, 72 h. An outline of the steps: (§1)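 Cells grown at 37 °C, 5% CO2, with 10% heat-inactivated FBS: LXFL529L in RPMI 1640, MCF7 and HT29 in DMEM. Seeded, allowed 24 h growth, then exposed to the drug at various concentrations for 3 days in serum medium. Fixed with TCA for 1 h at 4 °C, stained with 0.4% SRB, eluted in 10 mM Tris pH 10.5, read at 570 nm as % T/C. IC50 taken from dose–response curves of at least three independent experiments.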
For orientation: The SRB assay estimates cell density from bound dye.

The test system of test [2] is MCF7. Kind of test: Antiproliferative activity against human MCF7 cells after 3 days by SRB assay. The following applies: MCF7, 72 h. An outline of the steps: as §1
Test [3] is described as follows: Antiproliferative activity against human LXFL 529L cells after 3 days by SRB assay. As to conditions: 72 h. An outline of the steps:
as §1

For orientation: IC50 means the midpoint of a concentration-inhibition curve. With `O=C1Nc2ccccc2/C1=C1/Nc2ncccc2C1=O`, the IC50 was over 10 µM in test [1], 5 µM in test [2] and 4.4 µM in test [3].

Take `O=C1Nc2ncccc2/C1=C1\C(=O)Nc2ncccc21`: the IC50 in test [1], in test [2] and in test [3] was over 100 µM each time.

In the case of `O=C1Nc2ccccc2/C1=C1/Nc2ccccc2C1=O` [INDIRUBIN], the results for the IC50 in test [2] and in test [3] were 4 µM and 9.9 µM, respectively.

As for `O=C1/C(=C2\Nc3ncccc3C2=O)Nc2ncccc21`, the IC50 in test [1], in test [2] and in test [3] was over 100 µM each time.

As for `O=C1Nc2ncccc2/C1=C1/Nc2ccccc2C1=O`, the values for the IC50 in test [1], in test [2] and in test [3] were over 10 µM, 3 µM and 2.9 µM, respectively.

The values are drawn from ChEMBL document CHEMBL3098105, “7,7'-Diazaindirubin--a small molecule inhibitor of casein kinase 2 in vitro and in cells” (Bioorg Med Chem, 2014).
